Measured values reported in ChEMBL document CHEMBL4007417, “Target Elucidation by Cocrystal Structures of NADH-Ubiquinone Oxidoreductase of Plasmodium falciparum (PfNDH2) with Small Molecule To Eliminate Drug-Resistant Malaria” (J Med Chem, 2017).
Active and inactive are the calls of the source. The calls are words filed in the database; no cut-off is given here.

Key:
[1] = test system: Plasmodium falciparum; assay: Antimalarial activity against chloroquine/quinine-resistant asexual blood stage Plasmodium falciparum S35 after 72 hrs by SYBR green-based fluorometric analysis; format: functional; settings: S35, 72 h
Method in brief: (§1)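 Mid-ring-stage cultures (~6-10 h post-invasion) at 1% parasitemia and 2% hematocrit, in triplicate. Twofold serial dilutions from a top concentration of 100 nM. Incubated 72 h at 37 °C under 5% CO2/5% O2/90% N2. Lysis buffer containing 5×SYBR Green I added, 20 min in the dark, fluorescence read at ex 485/em 538 nm. EC50 derived.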

[2] = Inhibition of Plasmodium falciparum NDH2 N92R/S497R double mutant expressed in Escherichia coli DH5alpha competent cells using NADH and ubiquinone-1 as substrate by spectrophotometric analysis
Method in brief: (§2)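 Recombinant PfNDH2 point or double mutants assayed spectrophotometrically at 25 °C. Buffer: 50 mM MOPS pH 7.0, 150 mM NaCl, 1 mM EDTA, 0.01% Triton X-100. Substrates 50 µM NADH and 30 µM ubiquinone-1, with 0.5 nM enzyme and selected inhibitor concentrations.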

[3] = Inhibition of Plasmodium falciparum NDH2 N92R mutant expressed in Escherichia coli DH5alpha competent cells using NADH and ubiquinone-1 as substrate by spectrophotometric analysis; method in brief: as §2
[4] = Binding affinity to Plasmodium falciparum NDH2 expressed in Escherichia coli BL21 assessed as NADH Kd by SPR assay (reference value: 5.22 uM)
[5] = test system: Plasmodium falciparum; assay: Antimalarial activity against multi drug-resistant asexual blood stage Plasmodium falciparum Fab9 after 72 hrs by SYBR green-based fluorometric analysis; format: functional; settings: Fab9, 72 h; method in brief: as §1
[6] = test system: Plasmodium falciparum; assay: Antimalarial activity against chloroquine-resistant asexual blood stage Plasmodium falciparum GB4 after 72 hrs by SYBR green-based fluorometric analysis; format: functional; settings: GB4, 72 h; method in brief: as §1
[7] = test system: Plasmodium falciparum; assay: Antimalarial activity against quinine-resistant asexual blood stage Plasmodium falciparum C2A after 72 hrs by SYBR green-based fluorometric analysis; format: functional; method in brief: as §1
[8] = test system: Plasmodium falciparum; assay: Antimalarial activity against […] asexual blood stage Plasmodium falciparum 3D7 after 72 hrs by SYBR green-based fluorometric analysis; format: functional; settings: 3D7, 72 h; method in brief: as §1
[9] = test system: Plasmodium falciparum; assay: Antimalarial activity against chloroquine/quinine/sulfadoxine-pyrimethamine/amodiaquine-resistant asexual blood stage Plasmodium falciparum Dd2 after 72 hrs by SYBR green-based fluorometric analysis; format: functional; settings: Dd2, 72 h; method in brief: as §1
[10] = test system: Plasmodium falciparum; assay: Antimalarial activity against […] asexual blood stage Plasmodium falciparum 3D7 assessed as reduction in parasite recrudescence at 10 times EC50 for 72 hrs measured after 28 days post invasion by Giemsa staining-based light microscopic analysis; format: functional
Method in brief: (§3)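 Parasite cultures exposed for 72 h to 10× EC50 of inhibitor. Drug then removed and cultures maintained for 28 days post treatment. Recrudescence monitored by microscopy.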

[11] = test system: Plasmodium falciparum; assay: Antimalarial activity against dihydroartemisinin-resistant asexual blood stage Plasmodium falciparum 803 assessed as reduction in parasite recrudescence at 10 times EC50 for 72 hrs measured after 28 days post invasion by Giemsa staining-based light microscopic analysis; format: functional; method in brief: as §3
[12] = test system: Plasmodium falciparum; assay: Antimalarial activity against Plasmodium falciparum 3D7 assessed as alteration of parasite morphology at 10 times EC50 dosed at ring stage […] by Giemsa staining-based light microscopic analysis; format: functional, organism-based
[13] = test system: HeLa; assay: Cytotoxicity against human HeLa cells assessed as reduction in cell viability up to 2 uM after 48 hrs by MTT assay; format: cell-based
Method in brief: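 HeLa cell viability measured by MTT assay with compound at concentrations up to 2 µM.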

[14] = test system: Plasmodium yoelii; assay: Antimalarial activity against Plasmodium yoelii YM infected in BALB/c mouse assessed as parasite growth inhibition at 5 mg/kg, sc administered QD for 4 days starting at 2 hrs post infection by Giemsa-staining based microscopic analysis; format: functional; settings: read-out: GI
Method in brief: (§4)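 P. yoelii-infected mice, n=3 per group. Subcutaneous injection once daily for 4 days starting at 2 h post infection. Growth inhibition determined at 24 h post treatment by blood-smear microscopy. Cure time taken as the minimum period to cure all mice in the group.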

[15] = test system: Plasmodium yoelii; assay: Antimalarial activity against Plasmodium yoelii YM infected in BALB/c mouse assessed as time duration for parasite cure at 5 mg/kg, sc administered QD for 4 days starting at 2 hrs post infection by Giemsa-staining based microscopic analysis; format: functional; method in brief: as §4
[16] = test system: Plasmodium yoelii; assay: Antimalarial activity against Plasmodium yoelii YM infected in BALB/c mouse assessed as mouse survival at 5 mg/kg, sc administered QD for 4 days starting at 2 hrs post infection by Giemsa-staining based microscopic analysis; format: functional
Method in brief: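 Mice inoculated with 1×106 P. yoelii parasites, then dosed subcutaneously once daily for 4 days starting 2 h post infection. Parasitemia followed by microscopy of blood smears. Survival scored at 40 days post infection in groups of n=3 mice. DMSO-only controls.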

[17] = test system: Plasmodium yoelii; assay: Antimalarial activity against Plasmodium yoelii YM infected in BALB/c mouse assessed as parasite growth inhibition at 10 mg/kg, sc administered QD for 4 days starting at 96 hrs post infection by Giemsa-staining based microscopic analysis; format: functional; settings: read-out: GI
Method in brief: (§5)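 P. yoelii-infected mice, n=3 per group. Subcutaneous injection once daily for 4 days starting at 96 h post infection. Parasitemia followed on blood-smear microscopy, with inhibition measured at 24 h post treatment. Cure time taken as the minimum period to cure all mice; survival recorded at 40 days. DMSO controls included.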

[18] = test system: Plasmodium yoelii; assay: Antimalarial activity against Plasmodium yoelii YM infected in BALB/c mouse assessed as time duration for parasite cure at 10 mg/kg, sc administered QD for 4 days starting at 96 hrs post infection by Giemsa-staining based microscopic analysis; format: functional; method in brief: as §5
[19] = test system: Plasmodium yoelii; assay: Antimalarial activity against Plasmodium yoelii YM infected in BALB/c mouse assessed as time duration for parasite cure at 90 mg/kg, sc administered BID for 4 days starting at 96 hrs post infection, 8 hrs apart by Giemsa-staining based microscopic analysis; format: functional
Method in brief: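 P. yoelii-infected mice, n=3 per group. Subcutaneous injection twice daily, 8 h apart, for 4 days starting at 96 h post infection. Growth inhibition read from blood smears at 24 h post treatment. Cure time taken as the minimum period to cure all mice in the group. DMSO controls included.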

[20] = test system: Plasmodium yoelii; assay: Antimalarial activity against Plasmodium yoelii YM infected in BALB/c mouse assessed as parasite cure level at 10 to 90 mg/kg, ip administered on days 1 post infection by Giemsa-stained microscopic analysis; format: functional, organism-based
Method in brief: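 Mice (groups of three) inoculated with 1×10^6 P. yoelii parasites. Single intraperitoneal dose of 10, 30 or 90 mg/kg given 24 h after inoculation. DMSO-only untreated group included. Outcome followed by blood-smear microscopy for cure, with survival scored at 40 days post infection.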

[21] = test system: Plasmodium falciparum; assay: Synergistic antimalarial activity against Plasmodium falciparum in presence of quinine; format: functional
Method in brief: (§6)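 In vitro drug interaction analyses with other antimalarials against P. falciparum. Experiments repeated three times; error bars s.e.m.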

[22] = test system: Plasmodium falciparum; assay: Synergistic antimalarial activity against Plasmodium falciparum in presence of chloroquine; format: functional; method in brief: as §6

With `Cc1c(-c2ccc(Cc3ccc(OC(F)(F)F)cc3)cc2)[nH]c2cccc(F)c2c1=O` the EC50 [1] was 5.48 nM, the IC50 [2] was 123 nM and the IC50 [3] was 16.7 nM. For the same molecule, the Kd [4] was 37200 nM, the EC50 [5] was 6.25 nM and the EC50 [6] was 8.16 nM. The EC50 [7] was 7.18 nM, the EC50 [8] was 11.3 nM and the EC50 [9] was 3.83 nM. The Activity [10] was “Active”, the Activity [11] was “Active” and the Activity [12] was “Active”. For the same molecule, the Activity [13] was “Non-Toxic”, the inhibition in vivo at 5 mg/kg [14] was 100% and the Time [15] was 28 days. It also gave a survival at 5 mg/kg [16] of 100%, an inhibition in vivo at 10 mg/kg [17] of 98.4% and a Time [18] of 17 days. For the same molecule, the Time [19] was 4 days, the Activity [20] was “Active” and the “fractional inhibitory concentration index (FICI)” value [21] was 2.33. The “fractional inhibitory concentration index (FICI)” value [22] was 1.52.
